Laboratory results reported in ChEMBL document CHEMBL4390685, “Synthesis, antibacterial and cytotoxic evaluation of flavipucine and its derivatives” (Bioorg Med Chem Lett, 2019).
Converted amounts (≈) assume the structure as drawn. The source made the active and inactive calls. No cut-off for these calls is given here.

Experiments:
Bacillus subtilis [1] = experiment: Bactericidal activity against Bacillus subtilis NBRC 3134 incubated for 18 hrs followed by inoculums transfer to MHA plate and further incubated for 24 hrs; type: functional
How it was run: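 MBC determined per CLSI methods following broth microdilution MIC testing. Ampicillin and chloramphenicol served as positive controls.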

HL-60 [2] = experiment: Cytotoxicity against human HL60 cells assessed as reduction in cell viability incubated for 48 hrs by WST8 dye based assay; type: functional; conditions: HL-60, 48 h
How it was run: (§1)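 Suspension leukemia lines (HL-60 promyelocytic, Jurkat T-ALL) exposed to a range of concentrations for 48 h. Viability read by WST-8. IC50 is the concentration giving 50% loss of viability, mean ± SD of triplicates. SN-38 served as positive control.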

Bacillus subtilis [3] = experiment: Antibacterial activity against Bacillus subtilis NBRC 3134 after 18 hrs by broth microdilution method; type: functional; conditions: NBRC 3134, 18 h
How it was run: (§2)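 Broth microdilution run to CLSI standard methods. MIC taken as the lowest concentration inhibiting growth. Ampicillin and chloramphenicol served as positive controls. Compounds were tested up to 128 µg/mL.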

HeLa = experiment: Cytotoxicity against human HeLa cells assessed as reduction in cell viability incubated for 48 hrs by WST8 dye based assay; type: functional
How it was run: (§3)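 Adherent human cancer lines (A549 lung, HCT116 colon, HeLa cervix, TE8 esophageal squamous) exposed to a range of concentrations for 48 h. Viability read by WST-8. IC50 taken as 50% inhibition of viability, mean ± SD of triplicate experiments. SN-38 served as positive control. Tested up to 100 μM.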

HCT-116 = experiment: Cytotoxicity against human HCT116 cells assessed as reduction in cell viability incubated for 48 hrs by WST8 dye based assay; type: functional; conditions: HCT-116, 48 h; how it was run: as §3
A549 = experiment: Cytotoxicity against human A549 cells assessed as reduction in cell viability incubated for 48 hrs by WST8 dye based assay; type: functional; conditions: A549, 48 h; how it was run: as §3
Escherichia coli = experiment: Antibacterial activity against Escherichia coli NBRC 3301 after 17 hrs by broth microdilution method; type: functional; conditions: NBRC 3301, 17 h; how it was run: as §2
Jurkat = experiment: Cytotoxicity against human Jurkat cells assessed as reduction in cell viability incubated for 48 hrs by WST8 dye based assay; type: functional; how it was run: as §1
HEK293 = experiment: Cytotoxicity against human HEK293 cells assessed as reduction in cell viability incubated for 48 hrs by WST8 dye based assay; conditions: HEK293, 48 h
How it was run: (§4)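 Adherent non-cancer cells (HEK293, Ad5-transformed embryonic kidney; MRC-5, normal diploid fibroblast) treated with graded concentrations for 48 h. WST-8 viability read-out. IC50 reported as mean ± SD of triplicate experiments. SN-38 served as positive control. Tested up to 50 μM.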

TE-8 = experiment: Cytotoxicity against human TE8 cells assessed as reduction in cell viability incubated for 48 hrs by WST8 dye based assay; type: functional; conditions: TE-8, 48 h; how it was run: as §3
MRC5 = experiment: Cytotoxicity against human MRC5 cells assessed as reduction in cell viability incubated for 48 hrs by WST8 dye based assay; conditions: MRC5, 48 h; how it was run: as §4
HL-60 [4] = experiment: Induction of DNA fragmentation in human HL60 cells at 0.5 to 5 uM after 6 hrs by […] staining-based agarose gel electrophoresis; type: functional, cell-based
HL-60 [5] = experiment: Induction of cell death in human HL60 cells assessed as reduction in cell viability at 2 uM incubated for 6 hrs after pre-treatment with caspase inhibitor Z-Asp-CH2-DCB for 1 hr by WST8 dye based assay; type: functional

| Structure (SMILES) | MBC (Bacillus subtilis [1]) [µg/mL] | IC50 (HL-60 [2]) [µM] | MIC (Bacillus subtilis [3]) [µg/mL] | IC50 (HeLa) [µM] | IC50 (HCT-116) [µM] | IC50 (A549) [µM] | MIC (Escherichia coli) [µg/mL] | IC50 (Jurkat) [µM] | IC50 (HEK293) [µM] | IC50 (TE-8) [µM] | IC50 (MRC5) [µM] | Activity (HL-60 [4]) | Activity (HL-60 [5]) |
| --- | --- | --- | --- | --- | --- | --- | --- | --- | --- | --- | --- | --- | --- |
| CC1=CC(=O)[C@]2(O[C@@H]2C(=O)CC(C)C)C(=O)N1 | 8 (≈ 33.7 µM) | 1.7 | 8 (≈ 33.7 µM) |  |  |  |  |  |  |  |  |  |  |
| CC1=CC(=O)[C@@]2(O[C@H]2C(=O)CC(C)C)C(=O)N1 | 8 (≈ 33.7 µM) | 1.6 | 8 (≈ 33.7 µM) |  |  |  |  |  |  |  |  |  |  |
| CC(C)CC(=O)[C@@H]1O[C@@]12C(=O)C=C(Cc1ccccc1)NC2=O (racemic) | 128 (≈ 408 µM) | 37.3 | 128 (≈ 408 µM) | > 100 | > 100 | > 100 | > 128 | > 50 | > 50 | > 100 | > 50 |  |  |
| CC(C)C[C@]1(O)NC(=O)[C@]2(OC(Cc3ccccc3)=CC2=O)[C@H]1O (racemic) | > 128 | 28 | > 128 | > 100 | > 100 | > 100 | > 128 | > 50 | > 50 | > 100 | > 50 |  |  |
| CC1=CC(=O)[C@]2(O1)C(=O)N[C@@](O)(CC(C)C)[C@@H]2O (racemic) | > 128 | > 50 | > 128 | > 100 | > 100 | > 100 | > 128 | > 50 | > 50 | > 100 | > 50 |  |  |
| CC(C)CC(=O)C1Oc2cc(Cc3ccccc3)[nH]c(=O)c2O1 (racemic) | > 128 | > 50 | > 128 | > 100 | > 100 | > 100 | > 128 | > 50 | > 50 | > 100 | > 50 |  |  |
| CC(C)C[C@@]12NC(=O)[C@]3(O)C(=O)C[C@@](C)(O[C@@H]31)O2 (racemic) | > 128 | 37.7 | > 128 | > 100 | > 100 | > 100 | > 128 | > 50 | > 50 | > 100 | > 50 |  |  |
| Cc1cc2c(c(=O)[nH]1)OC(C(=O)CC(C)C)O2 (racemic) | > 128 | 19.9 | > 128 | > 100 | > 100 | > 100 | > 128 | > 50 | > 50 | > 100 | > 50 |  |  |
| CC1=CC(=O)C2(OC2C(=O)CC(C)C)C(=O)N1 (racemic) | 8 (≈ 33.7 µM) | 1.8 | 8 (≈ 33.7 µM) | 40.5 | 30.4 | 32.1 | > 128 | 8 | 35.9 | 21.6 | 33.2 | inactive | Active |
| CCc1c2c(nc3ccc(O)cc13)-c1cc3c(c(=O)n1C2)COC(=O)[C@]3(O)CC [7-ETHYL-10-HYDROXYCAMPTOTHECIN] |  | 2.4 |  | 13.1 | < 1 | 6.6 |  | < 1 | < 1 | < 1 | 15.3 |  |  |
| CC1(C)S[C@@H]2[C@H](NC(=O)[C@H](N)c3ccccc3)C(=O)N2[C@H]1C(=O)O [AMPICILLIN] | < 0.5 |  | < 0.5 |  |  |  | 4 (≈ 11.4 µM) |  |  |  |  |  |  |
| O=C(N[C@H](CO)[C@H](O)c1ccc([N+](=O)[O-])cc1)C(Cl)Cl [CHLORAMPHENICOL] | 64 (≈ 198 µM) |  | 4 (≈ 12.4 µM) |  |  |  |  |  |  |  |  |  |  |
